# Compound activity deposited in PubChem BioAssay by several laboratories.
# UBC13 polyUb = UBC13 polyubiquitin chain formation inhibitors, primary screen, biochemical, TR-FRET, uHTS | Ubiquitin-conjugating enzyme E2 N (Homo sapiens), P61088 | inhibition, % at 20 µM | hit rate 0.47% among 330,000 | AID 485273, 2010; in the data active = inhibition above about 45%, passing the limit was not always enough
# MPTP block = mitochondrial permeability transition pore inhibitors, primary screen, biochemical, isolated mouse mitochondria, absorbance; Ca2+ swelling absorbance, 30 min; inhibition, % at 10 µM; hit rate 1.4% among 360,000; AID 602449, 2012;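 active = inhibition of 50% or more, scaled per plate between neutral and stimulator controls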;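 note: 0% = DMSO wells given calcium and 100% = 1 mM EGTA wells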
# iPSC survival up = enhancers of single-cell hiPSC survival, primary screen, ATPlite luminescence. hit rate 0.044% among 360,000. 100% = ROCK inhibitor wells, 0% = DMSO. survival enhancement, % at 20 µM. AID 602274, 2012; in the data active = survival enhancement above about 18%;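 note: cells exposed to compounds for 16 hours before the ATP read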
# Exocytosis inh = LAMP-1 surface exposure blockers, TALL-104 cells – cell-based, flow cytometry, MLPCN library, primary screen. TALL-104 LAMP-1 surface exposure; cells stimulated with thapsigargin and PMA. inhibition, % at 10 µM. hit rate 0.66% among 360,000;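 active = inhibition above about 55%, limit read from the data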
# Apaf1 inhib = inhibitors of human Apaf-1 apoptosome, primary screen, biochemical, DEVD-Rh110 fluorescence, uHTS. Apoptotic protease-activating factor 1 (Homo sapiens), O14727. hit rate 0.71% among 330,000. inhibition, % at 20 µM. reconstituted apoptosome caspase-3 activity. AID 489030, 2010; active = inhibition of at least 40% at 20 µM;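 note: plate controls were DMSO wells for no effect and DEVD-CHO caspase inhibitor wells for full effect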
#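 Material: reconstituted apoptosome with Apaf-1, cytochrome c, caspase-9, procaspase-3, dATP / Buffer or medium: pH 7.5 Hepes buffer with CHAPS, BSA, DTT / Also added: cytochrome c with DEVD-Rh110 / Schedule: compound with Apaf-1, dATP, procaspase-3 30 min, then 50 min reaction, room temperature / Technique: rhodamine 110 fluorescence at Ex 480/Em 540 nm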
# MIN6 prolif = inducers of MIN6 beta-cell proliferation, primary screen, ATP luminescence, uHTS; proliferation, % at 10 µM; hit rate 0.29% among 330,000; AID 2380, 2010; MIN6 cells proliferation, ATPlite luminescence, 48 h; cells starved in 0.2% serum; 100% = growth in 10% serum;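 active = compounds whose signal lies at least 3.5 SD above the mean of all wells on their plate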;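 note: 0% = DMSO-treated cells in low-serum medium and 100% = 10% serum control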
# Granule exo CP1 = inhibitors of lytic granule exocytosis, confirmation, TALL-104 cells, flow cytometry, Cherry Pick01; shares compounds with Exocytosis inh; LAMP-1 externalization; stimulated with PMA plus thapsigargin; inhibition, % at 10 µM; hit rate 11% among 1,500; AID 651954, 2012; in the data active = inhibition above about 60%;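 note: 0% = stimulated vehicle wells and 100% = unstimulated wells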
# * marks the source's active call; other numbers are inactive results; . = no result given. Sampled rows, rich in hits. Any-hit rate of the full collection: about 3%.
SMILES,UBC13 polyUb,MPTP block,iPSC survival up,Exocytosis inh,Apaf1 inhib,MIN6 prolif,Granule exo CP1
CC(NC(=O)CC12CC3CC(CC(C3)C1)C2)C(=O)O (stereo not drawn),4.1,-0.3,4.0,63.3*,-11.2,-2.2,-3.5
c1ccc(OCCOCCN2CCN(C(c3ccccc3)c3ccccc3)CC2)cc1,28.2,0.7,-0.5,59.0*,11.6,0.0,7.6
COc1cccc(-c2ccc(NC(=O)C3CCCN(Cc4ccccn4)C3)cc2)c1 (stereo not drawn),.,2.2,-0.7,10.2,.,.,.
CCN(CC(=O)Nc1ccc(NC(C)=O)cc1)C(=O)c1cc(S(=O)(=O)N2CCCCCC2)ccc1OC,-2.3,-0.2,0.0,-5.8,6.8,-2.2,.
Cc1ccc2c(Cl)c(C)c(N3CCOCC3)nc2n1,.,-2.1,-0.5,-3.0,.,.,.
CCN(Cc1ccc(OC)c(COC)c1)CC1CCCN(CCc2cccc(OC)c2)C1 (stereo not drawn),11.4,5.0,-0.7,72.0*,11.7,-4.8,-11.7
O=C1NC(=O)/C(=C/c2ccc(O)cc2)S1,3.3,0.0,1.8,-1.3,-3.1,1.6,.
Cc1ccc(NC(=S)N=Nc2c(O)[nH]c3ccccc23)cc1,42.9,1.4,-1.5,5.0,7.7,-5.6,.
Cc1ccc(S(=O)(=O)N2CCOCC2)cc1NC(=O)CN1CCC(Cc2ccccc2)CC1,10.4,32.3,-3.1,71.4*,21.6,-2.7,-12.8
Cc1c(C(=O)c2ccc(F)cc2F)c2ccccn2c1CCc1ccccn1,.,0.8,-1.4,-12.3,.,.,.
Nc1ccc(C23CC4CC(CC(CO)(C4)C2)C3)cc1,3.8,-0.6,1.6,2.8,3.0,2.1,.
CCn1c(SCC(=O)NCc2ccco2)nnc1-c1ccncc1,-1.4,.,.,.,-6.0,2.8,.
O=C(NCCN1CCOCC1)c1ccc2c(c1)N(Cc1ccccc1F)C(=O)c1ccccc1S2,-4.2,0.8,-0.1,-2.4,14.4,-4.0,.
Cc1noc(NS(=O)(=O)c2ccc(NC(=O)c3ccccc3NS(=O)(=O)c3ccc(F)c(F)c3)cc2)c1C,.,0.8,-1.6,1.3,.,.,.
Cc1ccc(C2(C)NC(=O)N(CC(=O)N3c4ccccc4NC(=O)CC3C)C2=O)cc1 (stereo not drawn),-17.4,0.9,-0.1,-1.7,13.3,2.9,.
COCOCCn1cc(CN2CCS(=O)(=O)N(Cc3ccc(-c4ccc(Cl)c(Cl)c4)cc3)C(C(C)C)C2=O)nn1 (stereo not drawn),.,-2.3,1.5,57.3*,.,.,33.3
O=C(Cc1cccc(NC(=O)C2CCCN(C(=O)C3CCC3)C2)c1)Nc1cccc(C(=O)N2CCOCC2)c1 (stereo not drawn),.,-0.9,1.9,0.1,.,.,.
CC1C(=O)N(Cc2cn(CCC3OCCCO3)nn2)CCS(=O)(=O)N1Cc1ccc(-c2ccc(Cl)cc2)cc1 (stereo not drawn),.,-2.0,2.2,-1.3,.,.,.
Cc1cc(C)nc(NC(=NCCc2c[nH]c3ccccc23)NC(=O)C(C)(C)C)n1,17.1,13.1,-0.6,83.4*,13.0,-3.3,-3.3
CCN(c1cccc(C)c1)S(=O)(=O)c1ccc2c3c(cccc13)C(=O)N2,6.5,-7.7,0.8,-1.3,13.5,-1.3,.
CCCCCCCCN1C(=O)[C@H](CC(=O)N2CCSCC2)C[C@@]2(C(=O)OC)CC(C)(C)CC=C12,.,10.8,.,-5.5,.,.,.
O=C1CCC[C@@H]2C[C@@]3(C[C@@H]4CCN1[C@H]24)Nc1cc(Cl)ccc1NC3=NC1CCCCC1,.,0.0,0.9,75.5*,.,.,-11.8
CCc1nc2ccc(C(=O)Nc3cc(-c4ccccc4)ccc3OC)cn2c1N(CC)CCN(C)C,.,-4.3,-5.7,59.5*,.,.,47.7
CCc1ccc(/C=C2\SC(=S)N(CCCC(=O)NCCCN3CCOCC3)C2=O)cc1,.,1.1,-2.9,-1.4,.,.,.
CC1=Nc2ccccc2/C1=C\c1nc(-c2ccc(F)cc2)oc1O,-116.2,7.5,-0.9,76.1*,-6.5,-3.8,35.5
SMILES,UBC13 polyUb,MPTP block,iPSC survival up,Exocytosis inh,Apaf1 inhib,MIN6 prolif,Granule exo CP1
O=C(Nc1ccccc1-c1nc2ccccc2s1)c1ccco1,-1.4,1.1,12.8,70.7*,28.9,-0.8,-1.7
Cc1ccc(C(=O)O/N=C/c2c(Cl)n(C)c3ccccc23)cc1,-2.2,-2.9,-0.6,-0.2,6.5,-1.3,.
CN(Cc1ccc(C#CCCO)cc1)CC1CCCN(CCc2ccc(Cl)cc2)C1 (stereo not drawn),30.3,6.3,-0.7,69.6*,5.3,-4.3,-10.2
Cc1c([C@@H]2C[C@H]3CN(Cc4cccc(Cl)c4)C(=O)[C@]34CCCN24)cnn1C,-6.9,-0.6,-0.5,78.5*,14.6,-4.1,-3.0
CC(=O)Nc1ccc(SC[C@H](CC(C)C)N2CCN(CCc3ccccc3)CCC2=O)cc1,5.7,0.2,0.2,66.0*,10.2,-4.6,-3.4
CCOc1ccccc1C(=O)Nc1ccc(C(=O)c2ccccc2)cc1,18.8,0.6,0.3,60.3*,16.5,-3.5,-4.6
COc1cccc(CN2CCC(C(=O)Nc3ccc(-c4cccc(C)c4)cc3)CC2)c1O,26.9,2.9,0.2,74.2*,21.0,-4.9,3.1
CC(=O)c1sc2nc(C)c3c(c2c1N)CCCC3,-6.9,3.3,0.6,62.3*,8.7,1.4,-5.2
Cc1ccc(Nc2nc(C(=O)N3CCC(C(=O)NCc4ccccc4)CC3)cs2)cc1,2.8,1.3,-0.1,65.2*,8.1,-3.8,-4.2
CCOC(=O)c1c(NC(=O)c2cccs2)sc2c1CCN(C(=O)OCC)C2,8.1,0.6,-1.6,83.1*,20.5,-5.7,4.7
CC1CCc2sc(C(=O)NN=C3CCCC3)cc2C1 (stereo not drawn),.,-0.5,1.0,-5.0,.,.,.
CCN(C(=O)CN1C(=O)NC(c2ccccc2)(c2ccc(C)c(C)c2)C1=O)C1CCCCC1 (stereo not drawn),-5.7,0.9,-0.6,5.5,22.9,-7.6,.
C[C@]12CC[C@H](O)CC1=C[C@H](O)C1C2CC[C@@]2(C)C1CC[C@@]2(O)C#Cc1ccc(CN)cc1 (stereo partly drawn),.,-0.8,-0.2,-4.8,.,.,.
Cc1ccc(S(=O)(=O)N2CCN(C(=S)NCc3ccc4c(c3)OCO4)CC2)cc1,-12.4,1.6,-0.2,74.9*,10.0,-1.9,-3.8
Cc1ccsc1CN(C)CC(=O)Nc1ccc([N+](=O)[O-])cc1Cl,-2.4,0.9,1.6,98.6*,12.5,-1.7,18.6
CN=Cc1nc(-c2ccccc2)oc1O,-16.2,-0.5,-0.7,-1.1,7.9,-2.0,.
c1ccc(CN2CCN(C3CCCSc4ccccc43)CC2)cc1 (stereo not drawn),9.5,-0.8,0.0,60.0*,1.7,-1.7,-13.0
